The values below come from ChEMBL document CHEMBL1124146, “Synthesis of the tumorigenic 3,4-dihydrodiol metabolites of dibenz[a,j]anthracene and 7,14-dimethyldibenz[a,j]anthracene” (1988).

Holding throughout (format): functional
Experiment [1] is filed under the species Mus musculus. The experiment can be described thus: Compound was tested at a dose of 400 nmol for the skin tumor initiating activity expressed as papillomas per mouse. Put shortly: (§1)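 The initiator was applied topically to the shaved skin in 0.2 mL peroxide-free THF; controls received THF only. After 2 weeks, 3.4 nmol TPA in 0.2 mL acetone was given twice weekly. Papillomas were recorded weekly, with random histology. Means were compared by Student's t test.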

Experiment [2] is filed under the species Mus musculus. The experiment can be described thus: Compound was tested at a dose of 400 nmol for the skin tumor initiating activity expressed as percent of mice with papillomas. Put shortly:
as §1

The species named for experiment [3] is Mus musculus. The experiment can be described thus: Compound was tested at a dose of 100 nmol for the skin tumor initiating activity expressed as papillomas per mouse. Put shortly: as §1
Experiment [4] is filed under the species Mus musculus. The experiment can be described thus: Compound was tested at a dose of 100 nmol for the skin tumor initiating activity expressed as percent of mice with papillomas. The method in brief:
as §1

Regarding `c1ccc2c(c1)ccc1cc3ccc4ccccc4c3cc12` [DIBENZO[A,J]ANTHRACENE], the Activity in the experiment filed under Mus musculus [1] stood at 0.58; in the experiment filed under Mus musculus [2], 29%.

As to `Cc1c2ccc3c(c2c(C)c2c1ccc1ccccc12)C=C[C@H](O)[C@H]3O`, the Activity is given as 9.9 in the experiment listed under Mus musculus [3], 93% in the experiment listed under Mus musculus [4], 14.7 in the experiment filed under Mus musculus [1] and 100% in the experiment listed under Mus musculus [2].

As to `O[C@H]1C=Cc2c(ccc3cc4ccc5ccccc5c4cc23)[C@@H]1O`, the Activity came out at 0.65 in the experiment filed under Mus musculus [1] and 39% in the experiment filed under Mus musculus [2].

As to `Cc1c2ccc3ccccc3c2c(C)c2c1ccc1ccccc12`, the Activity in the experiment filed under Mus musculus [3] came out at 8.4; in the experiment listed under Mus musculus [4], 97%; in the experiment filed under Mus musculus [1] it was 17.3; in the experiment listed under Mus musculus [2], 97%.

`O[C@H]1[C@H]2O[C@H]2c2c(ccc3cc4ccc5ccccc5c4cc23)[C@@H]1O`: the Activity is recorded as 3.95 in the experiment filed under Mus musculus [1] and 92% in the experiment listed under Mus musculus [2].
